“And” between values parts separate entries of the source, which are not always exact repeats. Equal values may be shown once.
Assays:
Glutamate NMDA receptor [1] = assay: Antagonist activity of compound against rat N-methyl-D-aspartate glutamate receptor using 11 nM [3H]glycine; type: functional
Mus musculus [2] = assay: In vivo effective dose against harmaline induced cGMP elevation in mouse cerebellum upon intravenous administration; type: functional
Rattus norvegicus [3] = assay: In vivo effective dose to protect rats against maximal electroshock induced seizures upon intravenous administration; type: functional
How it was run: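 Maximal electroshock seizures in adult male CDF rats, compound iv, vehicle water, saline or 50 mM Tris base at 1 mL/kg.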

Mus musculus [4] = assay: In vivo effective dose of compound to protect mice from quinolinic acid seizures upon intravenous administration; type: functional
Mus musculus [5] = assay: In vivo effective dose to protect the mouse (DBA/2J) from audiogenic seizures upon intraperitoneal administration; type: functional; conditions: ip
Rattus norvegicus [6] = organism: Rattus norvegicus; assay: In vitro inhibitory concentration against glutamate stimulated accumulation of cyclic GMP in neonatal rat cerebral slices; type: functional
Glutamate NMDA receptor [7] = assay: In vitro inhibitory concentration against binding of the [3H]glycine to strychnine-insensitive glycine binding sites of rat N-methyl-D-aspartate glutamate receptor; type: protein-complex assay
Rattus norvegicus [8] = assay: Reduction of infarct in rat with proximal middle cerebral artery occlusion at total dose of 245 mg/kg after 360 min initiation (duration of effect 6 h); type: functional
Rattus norvegicus [9] = assay: Reduction of infarct in rat with proximal middle cerebral artery occlusion at total dose of 62 mg/kg after 30 min initiation (duration of effect 6 h); type: functional
Rattus norvegicus [10] = assay: Reduction of infarct in rat with proximal middle cerebral artery occlusion at total dose of 245 mg/kg after 120 min initiation (duration of effect 6 h); type: functional
Rattus norvegicus [11] = assay: Reduction of infarct in rat with proximal middle cerebral artery occlusion at total dose of 16 mg/kg after 30 min initiation (duration of effect 6 h); type: functional
Rattus norvegicus [12] = assay: Reduction of infarct in rat with proximal middle cerebral artery occlusion at total dose of 490 mg/kg after -15 min initiation (duration of effect 6 h); type: functional
Rattus norvegicus [13] = assay: Reduction of infarct in rat with proximal middle cerebral artery occlusion at total dose of 490 mg/kg after 30 min initiation (duration of effect 6 h); type: functional
Rattus norvegicus [14] = assay: Reduction of infarct volume in rat with distal middle cerebral artery occlusion at total dose of 126 mg/kg after -15 min of initiation (duration of effect 6 h); type: functional
Rattus norvegicus [15] = assay: Reduction of infarct volume in rat with distal middle cerebral artery occlusion at total dose of 135 mg/kg after 30 min of initiation (duration of effect 4 h); type: functional
Rattus norvegicus [16] = assay: Reduction of infarct in rat with proximal middle cerebral artery occlusion at total dose of 245 mg/kg after 480 min initiation (duration of effect 6 h); type: functional
[17] = Half life was measured in rat following intravenous administration; type: ADME, organism-based; conditions: in vivo
Rattus norvegicus [18] = assay: Reduction of infarct in rat with proximal middle cerebral artery occlusion at total dose of 123 mg/kg after 30 min initiation (duration of effect 6 h); type: functional
Rattus norvegicus [19] = assay: Reduction of infarct in rat with proximal middle cerebral artery occlusion at total dose of 31.5 mg/kg after 30 min initiation (duration of effect 6 h); type: functional
Rattus norvegicus [20] = assay: Reduction of infarct in rat with proximal middle cerebral artery occlusion at total dose of 245 mg/kg after 180 min initiation (duration of effect 6 h); type: functional
Rattus norvegicus [21] = assay: Reduction of infarct volume in rat with distal middle cerebral artery occlusion at total dose of 245 mg/kg after -15 min of initiation (duration of effect 6 h); type: functional
Rattus norvegicus [22] = assay: Reduction of infarct in rat with proximal middle cerebral artery occlusion at total dose of 245 mg/kg after 30 min initiation (duration of effect 6 h); type: functional
Rattus norvegicus [23] = assay: Reduction of infarct volume in rat with distal middle cerebral artery occlusion at total dose of 490 mg/kg after -15 min of initiation (duration of effect 6 h); type: functional
Glutamate NMDA receptor [24] = assay: Antagonist activity of compound against rat N-methyl-D-aspartate glutamate receptor using [3H]glycine
Glutamate NMDA receptor [25] = assay: Binding affinity against strychnine-insensitive glycine sites of rat N-methyl-D-aspartate glutamate receptor using [3H]glycine; type: protein-complex assay
How it was run: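 Strychnine-insensitive [3H]glycine binding to washed, Triton-treated rat cortical/hippocampal membranes. Triplicates with strychnine and 400 µg protein in 50 mM HEPES-KOH pH 7.4, 30 min at 4 °C. Ended by centrifugation; pellets counted by scintillation; nonspecific binding taken in 0.1 mM D-serine. IC50 = concentration halving specific binding, mean of two or more experiments, fitted by logistic nonlinear regression.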

Rattus norvegicus [26] = assay: Reduction of infarct volume in rat with distal middle cerebral artery occlusion at total dose of 52 mg/kg after 30 min of initiation (duration of effect 6 h); type: functional
Rattus norvegicus [27] = assay: Reduction of infarct volume in rat with distal middle cerebral artery occlusion at total dose of 52 mg/kg after -15 min of initiation (duration of effect 6 h); type: functional
Rattus norvegicus [28] = assay: Reduction of infarct volume in rat with proximal middle cerebral artery occlusion at total dose of 52 mg/kg after -15 min of initiation (duration of effect 6 h); type: functional
Rattus norvegicus [29] = assay: Reduction of infarct volume in rat with proximal middle cerebral artery occlusion at total dose of 52 mg/kg after 180 min of initiation (duration of effect 6 h); nd=Not determined; type: functional

SMILES	IC50 (Glutamate NMDA receptor [1]) [nM]	ED50 (Mus musculus [2]) [mg/kg]	ED50 (Rattus norvegicus [3]) [mg/kg]	ED50 (Mus musculus [4]) [mg/kg]	ED50 (Mus musculus [5]) [mg/kg]	IC50 (Rattus norvegicus [6]) [nM]	IC50 (Glutamate NMDA receptor [7]) [nM]	also measured
O=C(O)/C(=C/c1c(C(=O)O)[nH]c2cc(Cl)cc(Cl)c12)c1ccsc1	14	35	54.1	29.5	18.6	87	9.6	–
Nc1cccc(/C(=C\c2c(C(=O)O)[nH]c3cc(Cl)cc(Cl)c23)C(=O)O)c1	–	15	30.6	14.9	10.8	364	24.3	Reduction (Rattus norvegicus [8]): 58% and 59%; Reduction (Rattus norvegicus [9]): 48%; Reduction (Rattus norvegicus [10]): 50%; Reduction (Rattus norvegicus [11]): 12%; Reduction (Rattus norvegicus [12]): 73%; Reduction (Rattus norvegicus [13]): 77%; Reduction (Rattus norvegicus [14]): 0%; Reduction (Rattus norvegicus [15]): 28%; Reduction (Rattus norvegicus [16]): 13%; half-life [17]: > 1 h; Reduction (Rattus norvegicus [18]): 49%; Reduction (Rattus norvegicus [19]): 40%; Reduction (Rattus norvegicus [20]): 41%; Reduction (Rattus norvegicus [21]): 13%; Reduction (Rattus norvegicus [22]): 68% and 57% and 76% and 71%; Reduction (Rattus norvegicus [23]): 32%
O=C(O)/C(=C/c1c(C(=O)O)[nH]c2cc(Cl)cc(Cl)c12)c1ccccc1	–	59	29	37	12.2	282	10.9	IC50 (Glutamate NMDA receptor [24]): 11 nM
O=C(O)/C(=C/c1c(C(=O)O)[nH]c2cc(Cl)cc(Cl)c12)c1cccc(NC(=O)c2ccccc2)c1	512	–	–	–	–	–	–	–
O=c1[nH]c2cc(Cl)ccc2c(O)c1-c1cccc(Oc2ccccc2)c1	–	< 0.05	3.5	5.2	1	31	13.2	–
O=C(O)/C(=C/c1c(C(=O)O)[nH]c2cc(Cl)cc(Cl)c12)c1cccc2ccccc12	145	–	–	–	–	–	–	–
O=C(O)/C(=C/c1c(C(=O)O)[nH]c2cc(Cl)cc(Cl)c12)c1ccc(F)cc1	35.5	–	–	–	–	–	–	–
CS(=O)(=O)Nc1ccc(/C(=C\c2c(C(=O)O)[nH]c3cc(Cl)cc(Cl)c23)C(=O)O)cc1	167	–	–	–	–	–	–	–
O=C(O)/C(=C/c1c(C(=O)O)[nH]c2cc(Cl)cc(Cl)c12)c1cccs1	9	–	–	–	–	–	–	–
Nc1cccc(/C(=C/c2c(C(=O)O)[nH]c3cc(Cl)cc(Cl)c23)C(=O)O)c1	–	–	–	–	–	–	–	Ki (Glutamate NMDA receptor [25]): 553 nM
Cc1ccc(/C(=C\c2c(C(=O)O)[nH]c3cc(Cl)cc(Cl)c23)C(=O)O)cc1	105	–	–	–	–	–	–	–
O=C(O)/C(=C/c1c(C(=O)O)[nH]c2cc(Cl)cc(Cl)c12)c1ccco1	22	–	–	–	–	–	–	–
O=C(O)/C(=C/c1c(C(=O)O)[nH]c2cc(Cl)cc(Cl)c12)c1ccc(C(F)(F)F)cc1	89	–	–	–	–	–	–	–
O=C(NCc1ccccc1)/C(=C/c1c(C(=O)O)[nH]c2cc(Cl)cc(Cl)c12)c1ccccc1	31	–	–	–	–	–	–	–
COC(=O)Nc1cccc(/C(=C\c2c(C(=O)O)[nH]c3cc(Cl)cc(Cl)c23)C(=O)O)c1	114	> 64	> 128	> 64	8.5	840	114	–
O=C(O)/C(=C/c1c(C(=O)O)[nH]c2cc(Cl)cc(Cl)c12)c1ccc([N+](=O)[O-])cc1	21	–	–	–	–	–	–	–
O=C(/C=C/c1c(C(=O)[O-])[nH]c2cc(Cl)cc(Cl)c12)Nc1ccccc1.[Na+] [GAVESTINEL SODIUM]	–	–	> 32	> 64	> 25	262	15.2	–
O=C(/C=C/c1c(C(=O)O)[nH]c2cc(Cl)cc(Cl)c12)Nc1ccccc1 [GAVESTINEL]	15	–	–	–	–	–	–	–
O=c1[nH]c2cc(Cl)c(Cl)c([N+](=O)[O-])c2[nH]c1=O [LICOSTINEL]	–	3.5	46.3	14.7	3.7	183	20	Reduction (Rattus norvegicus [26]): 33% and 24%; Reduction (Rattus norvegicus [27]): 18%; Reduction (Rattus norvegicus [28]): 50%; Reduction (Rattus norvegicus [29]): 28%

Reference: ChEMBL document CHEMBL1142686, “CoMFA, synthesis, and pharmacological evaluation of (E)-3-(2-carboxy-2-arylvinyl)-4,6-dichloro-1H-indole-2-carboxylic acids: 3-[2-(3-aminophenyl)-2-carboxyvinyl]-4,6-dichloro-1H-indole-2-carboxylic acid, a potent selective glycine-site NMDA receptor antagonist” (J Med Chem, 2005)
